FLuc stim CS: firefly luciferase counter-screen for stimulation assays; P08659; ATPlite luciferase biochemical, luminescence, 10 min; 0 = ATP-free wells, 1 = DMSO control; activation factor at 10 µM; 200,000 tested, under 10 active;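 active = luciferase activation factor, scaled between plate controls, of at least 2 with compound at 10 µM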
Target sequence (P08659 whole entry, looked up): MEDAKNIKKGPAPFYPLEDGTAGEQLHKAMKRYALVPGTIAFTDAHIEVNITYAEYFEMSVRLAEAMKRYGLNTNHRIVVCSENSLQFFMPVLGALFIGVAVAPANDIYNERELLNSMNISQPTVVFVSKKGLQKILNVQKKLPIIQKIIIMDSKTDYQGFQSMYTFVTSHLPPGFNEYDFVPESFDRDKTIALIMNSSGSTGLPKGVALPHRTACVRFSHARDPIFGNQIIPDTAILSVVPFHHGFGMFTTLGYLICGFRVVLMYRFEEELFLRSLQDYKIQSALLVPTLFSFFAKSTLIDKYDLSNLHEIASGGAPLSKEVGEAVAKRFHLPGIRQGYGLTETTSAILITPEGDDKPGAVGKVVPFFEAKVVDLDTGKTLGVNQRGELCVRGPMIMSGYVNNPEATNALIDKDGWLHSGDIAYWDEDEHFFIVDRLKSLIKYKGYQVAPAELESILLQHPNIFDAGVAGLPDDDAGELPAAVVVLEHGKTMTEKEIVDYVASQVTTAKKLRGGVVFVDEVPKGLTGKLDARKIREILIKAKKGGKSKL
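assay system = Luciferase/luciferin detection reagent, cell-free biochemical luciferase assay | also added = ATP substrate | times = 10 min post-reagent at room temperature | measured by = luminescence from luciferase reaction | measure = luciferase activation, seen as luminescence increase over controls | benchmarks = low control with PBS replacing ATP, high control enzyme plus ATP without compound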
FLuc inh counter: Photinus pyralis luciferase inhibition counter-screen; hit rate 1.5% among 200,000; ATPLite firefly luciferase biochemical luminescence, 10 min; AID 1006; inhibition, % at 10 µM;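 active = inhibition above about 50% when tested at 10 µM, limit read from the data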
PPC-1+TRAIL kill: PPC-1 cancer cell killing with TRAIL present. cell killing (% activity), % at 4 µM or 5 µM. PPC-1 cells + TRAIL, ATPLite viability luminescence. AID 1443. hit rate 0.41% among 220,000;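 active = cell killing above 50% in the first pass at 4 µM, then a duplicate retest at 5 µM averaging 50% or more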;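 also: plate controls were cells with TRAIL plus DMSO for no effect and medium-only wells lacking cells for full effect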
C8 TRAIL sens: sensitizes caspase-8 expressing cells to TRAIL. NB7+C8 cells + TRAIL, ATPlite viability luminescence. inhibition (viability loss, TRAIL sensitization), % at 10 µM. hit rate 1% among 360,000;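 active = compounds causing at least 50% loss of cell viability in the single-dose screen, relative to plate controls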
An asterisk follows results filed as active; nt = no result given. Compounds with a hit are over-represented: about 1.6% of the library has one in this group of screens.

SMILES | FLuc stim CS | FLuc inh counter | PPC-1+TRAIL kill | C8 TRAIL sens
O=[N+]([O-])c1ccc(N=Nc2c(O)[nH]c3ccc(F)cc23)cc1 | nt | nt | nt | 54*
O=C(CCS(=O)(=O)c1ccc(Br)cc1)Nc1ccccc1Cl | nt | nt | nt | -5
O=C(/C=C/c1ccco1)Nc1ccc(C(=O)N2CCOCC2)cc1 | 1 | 4 | 21 | 1
O=C(c1cc(-c2ccc(Cl)cc2Cl)on1)N1CCOCC1 | 0.3 | 73* | 14 | 57*
Cc1ccc(/C=N/NC(=O)c2cc(C)oc2C)cc1 | nt | nt | 44 | 50*
COc1ccc2c(c1OC)C(=O)N1c3ccccc3C(=O)N(c3ccccc3F)C21 (configuration not stated) | 1 | -2 | 21 | 9
Cc1cc(C=C2C(=O)c3ccccc3C2=O)c(C)n1-c1ccccc1 | 0.1 | 90* | 5 | 78*
COc1cc2c3nnc(-c4ccc(F)cc4)c-3cn(Cc3ccc(F)cc3)c2cc1OC | 1 | 3 | 11 | 1
CC(=O)NCCNc1nc2cc(-c3ccsc3)sc2c(=O)n1C | nt | nt | nt | -3
O=C(O)CN=CC1=C(O)CC(c2ccccc2)CC1=O (configuration not stated) | nt | nt | nt | 7
CCc1nnc(NC(=O)CSc2nc3c(cc2C#N)CCCC3)s1 | 1 | -2 | -35 | 58*
Cc1ccccc1NC(=S)N1CCN(c2ccccc2Cl)CC1 | nt | nt | nt | -34
C/C(=N\Nc1nc2ccccc2[nH]1)c1cc2ccccc2o1 | 0.2 | 78* | 14 | 59*
COc1cc(/C=N/NC(=O)COc2ccc(C)cc2)ccc1OC(=O)c1cccs1 | 1.1 | -5 | 45 | 57*
O=c1ccnc(S/C=C/c2ccccc2)[nH]1 | 0.4 | 63* | 34 | 8
NS(=O)(=O)c1ccc(NC(=O)/C=C/c2cccs2)cc1 | nt | nt | 3 | -1
CC(C)[C@H]1COCCS(=O)(=O)N1Cc1ccccc1-c1ccc(C(C)(C)C)cc1 | nt | nt | nt | 6
Clc1ccccc1Nc1nnc(-c2ccncc2)s1 | 0.2 | 82* | 64* | 60*
Cc1cccc(-c2noc(-c3csc([C@@H]4C[C@H](O)[C@@H](CO)O4)n3)n2)c1 | nt | nt | nt | 51*
CC(=O)c1cccc(-c2ccnc3c2CC(C(=O)Nc2cccc(NS(C)(=O)=O)c2)O3)c1 (configuration not stated) | nt | nt | nt | 76*
COc1ccc2c(c1OC)C(=O)N1c3ccccc3SC21 (configuration not stated) | 0.5 | 54* | 5 | 27
CCN(CC(=O)NC(C)(C)C)C(=O)CCl | 1 | -3 | 25 | 22
Cc1ccn(-c2ccc(NC(=O)c3cccs3)cc2)n1 | nt | nt | nt | 55*
O=C(CC[C@H]1O[C@@H](n2ccc(=O)[nH]c2=O)[C@H](O)[C@@H]1O)N[C@H](Cc1ccccc1)C(=O)NCc1cccs1 | nt | nt | nt | 10
CCN(CCS(=O)(=O)c1ccc(Br)cc1)Cc1nc2ccccc2c(=O)[nH]1 | nt | nt | nt | -10
SMILES | FLuc stim CS | FLuc inh counter | PPC-1+TRAIL kill | C8 TRAIL sens
O=C(CC(O)(CC(=O)OCc1ccccc1)C(=O)OCc1ccccc1)OCc1ccccc1 | nt | nt | nt | 1
CS(=O)(=O)c1ncc(Cl)c(C(=O)Nc2ccc(N3CCOCC3)cc2)n1 | 0.9 | 9 | 8 | 73*
c1ccc2c(c1)CCN(c1nc3cc4c(cc3s1)OCO4)C2 | 0.3 | 69* | 23 | 37
S=c1nc[nH]c2c1ncn2C1CCCO1 (configuration not stated) | nt | nt | 31 | 73*
CCOC(=O)CNc1nc(Cl)nc(Nc2ccc(Cl)cc2)n1 | nt | nt | 3 | -20
O=C(Nc1nc2cc3c(cc2s1)OCCO3)c1ccco1 | nt | nt | nt | 88*
CCOC(=O)C(=C1Nc2ccccc2N1)n1c(-c2cccnc2)nc2ccccc21 | nt | nt | nt | 71*
c1ccc(-c2cn3nc4c(nc3n2)CCCC4)cc1 | 0.1 | 86* | 7 | 36
CC1=C(C(=O)N(C)C)CC(CC(=O)NCCN2CCOCC2)C(=O)N1CCCN1CCCC1=O (configuration not stated) | nt | nt | nt | 55*
COc1cccc(N/C=C/C(=O)c2ccc(C)cc2)c1 | nt | nt | nt | 64*
COc1ccc(N(C)C(=O)C2CCN(S(=O)(=O)c3cccc4nonc34)CC2)cc1 | nt | nt | nt | 16
O=c1[nH]c(N/N=C\c2ccc(F)cc2)nc2ccccc12 | 0.4 | 64* | 29 | 44
COc1cccc(CNC(=O)[C@@H]2CCCN2C(=O)[C@@H]2CCCN2C(=O)c2cccs2)c1 | nt | nt | nt | 4
O[C@@H]1CN(Cc2cccs2)[C@@H](c2ccc(Cl)cc2)C[C@H]1n1cc(C2CC2)nn1 | nt | nt | nt | 5
Cn1cc(Cl)c(C(=O)Nc2nc3ccccc3s2)n1 | 0.4 | 61* | 18 | 34
Cc1ccc(O)c(-c2cc(-c3ccc(F)cc3)no2)c1 | nt | nt | nt | 69*
Cc1ccc(C2=NN=C(NC(=O)CSc3nncn3C)SC2)cc1 | 0.1 | 86* | 1 | 11
O=C(CSCSCC(=O)Nc1ccc2c(c1)OCO2)Nc1ccc2c(c1)OCO2 | 0.9 | 12 | 17 | 8
CCOC(=O)c1ccc(N2C(=O)[C@@H](c3ccccc3)[C@H]2c2ccccc2)cc1 | nt | nt | nt | 22
O=C(NCC(c1ccco1)N1CCCCC1)c1cccnc1 (configuration not stated) | nt | nt | nt | 10
O=c1[nH]c(N/N=C/c2ccc(O)cc2)nc2ccccc12 | 0.4 | 56* | 8 | 17
O=C(Nc1ccccc1Cl)c1cc[n+]([O-])cc1 | nt | nt | nt | -18
Cc1ccc(C(=O)N/N=C2\CCc3ccccc32)c(C)c1 | 0.4 | 62* | 24 | 48
COc1cccc(CNC(=O)[C@@H](C)N2C(=O)N3CCc4c([nH]c5ccc(OC)cc45)C3(C)C2=O)c1 (some centres not stated) | nt | nt | nt | 7
CCCC(=O)N1CCc2cc(-c3nc(N)sc3C)ccc21 | 0.8 | 15 | 12 | 9
SMILES | FLuc stim CS | FLuc inh counter | PPC-1+TRAIL kill | C8 TRAIL sens
O=C(Nc1ccc(F)cc1)c1nc(S(=O)(=O)Cc2ccccc2)ncc1Cl | nt | nt | nt | 92*
Cc1ccc(C(=O)N2[C@@H]3CN(C)C(=O)[C@@]2(Cc2ccccc2)[C@H]2C(=O)N(Cc4ccccc4)C(=O)[C@@H]32)cc1 | nt | nt | nt | -17
COc1ccccc1C(=O)Nc1nnc(-c2ccco2)s1 | 0.5 | 51* | 24 | 26
C#CCOCCOCCOCCNc1nc(N2CCN(C(=O)CCCCCCCCCCNC(=O)[C@H]([C@@H](C)CC)n3cc(CCCCCN)nn3)CC2)nc(N2CCN(C(=O)CCCCCCCCCCNC(=O)[C@@H]([C@H](C)O)n3cc(C)nn3)CC2)n1 | nt | nt | nt | 92*
Cc1ccc(S(=O)(=O)Cc2cc(F)c([N+](=O)[O-])cc2[N+](=O)[O-])cc1 | nt | nt | nt | 65*
Oc1ccc(-c2csc(Nc3ncccn3)n2)cc1 | 0.4 | 56* | 38 | 29
COc1ccc(OC(=O)N2C/C(=C/c3ccccc3)C(=O)/C(=C\c3ccccc3)C2)cc1 | nt | nt | nt | 52*
Cc1cc(=O)[nH]c2sc(C(=O)N3c4ccccc4CC3C)c(N)c12 (configuration not stated) | nt | nt | nt | -9
C=C1CC2(OC1=O)c1ccccc1CCc1ccccc12 | nt | nt | nt | 91*
OCC1OC(n2ccc3c(NO)ncnc32)C(O)C1O (configuration not stated) | nt | nt | nt | 92*
CC(OC(=O)c1ccc(S(C)(=O)=O)c([N+](=O)[O-])c1)C(=O)NC1C2CC3CC(C2)CC1C3 (configuration not stated) | nt | nt | nt | 73*
Cc1ccc(-c2nc3ccccc3[nH]2)s1 | 0.4 | 61* | 47 | 56*
O=C(O)c1cc(-c2ccco2)nc2ccccc12 | 0.9 | 8 | 2 | -3
O=C1NC[C@@H](CCCCN2C[C@H](Cc3ccc(O)cc3)N(CCc3ccc(O)cc3)C(=O)C2=O)N(CC2CCCCC2)C1=O | nt | nt | nt | 9
CCOC(=O)N1CCN(C(=O)CSCC(=O)Nc2nc(-c3ccc(-c4ccccc4)cc3)cs2)CC1 | 1 | 4 | 24 | 62*

From PubChem
